# Assay outcomes deposited in PubChem by several laboratories.
# The list is not random: actives were taken first. Their share in the collection is about 2.9%.
# MC4R ag barr: agonists of human melanocortin 4 receptor (MC4R) beta-arrestin; P32245; U2OS MC4R beta-arrestin complementation, luminescence; percent of melanotan II response, DMSO zero; AID 540308; activation, % at 8.9 µM; 360,000 compounds, 0.98% hits;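 active = activation above a per-plate cutoff, the mean activation of sample wells on that plate plus 3 SD, cut at about 8% in these data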
# Target sequence (P32245 whole entry, looked up): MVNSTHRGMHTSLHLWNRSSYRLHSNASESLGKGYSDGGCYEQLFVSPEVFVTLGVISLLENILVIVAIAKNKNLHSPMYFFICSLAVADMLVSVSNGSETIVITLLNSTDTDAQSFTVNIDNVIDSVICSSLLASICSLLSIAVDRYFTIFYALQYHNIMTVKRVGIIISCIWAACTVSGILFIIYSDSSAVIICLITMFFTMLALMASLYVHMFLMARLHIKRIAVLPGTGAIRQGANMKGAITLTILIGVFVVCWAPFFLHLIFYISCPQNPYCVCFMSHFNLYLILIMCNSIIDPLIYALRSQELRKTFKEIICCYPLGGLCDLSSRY
# Calb FLC: C. albicans growth modulation with fluconazole. 300,000 compounds, 0.57% hits. C. albicans CaCi-2 + fluconazole, Alamar Blue growth, 48 h. AID 1979. growth inhibition, % (no concentration beside the values);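 active = growth inhibition above about 58% in most replicates, limit read from the data, passing the limit was not always enough; inconclusive = exactly half the replicates above a set limit; inactive = most replicates below a set limit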;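 note: all wells also contain fluconazole at 8 µg/ml as a sub-toxic cotreatment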
# MC4R antagonist: human MC4R antagonism in cAMP assay; AID 540295; MC4R-expressing cells, MTII-stimulated cAMP, LANCE TR-FRET; P32245; inhibition, % at 6.5 µM; 360,000 compounds, 0.48% hits;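 active = inhibition above its plate's cutoff, the mean of tested wells on that plate plus 3 SD, cut at about 29% in these data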
#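 material = U2OS cells stably expressing human melanocortin 4 receptor (MC4R) | also added = Melanotan II challenge | dosing = single nominal compound dose of 6.5 µM | detection = TR-FRET with Eu-cAMP and labeled anti-cAMP, 671 nm | replication = singlicate | timing = compound 30 min, challenge 1 h, detection 1 h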
# GalR3 antagonist: antagonists of human GalR3; O60755; HEK293 GalR3-CNG cAMP membrane potential fluorescence; galR3 body fused to GalR1 C-terminus; inhibition, % at 3 µM; 360,000 compounds, 0.44% hits; AID 651719;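 active = inhibition above the screen-wide average plus 3 SD, cut at about 13% in these data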;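 note: forskolin and galanin both at EC90 stimulate the cells; cAMP rise reported by CNG channel membrane potential dye signal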
# Efflux pump inh: inhibitors of Candida antifungal efflux pumps expressed in yeast | S. cerevisiae Candida pump triplex, Nile Red efflux | inhibition, % at 10 µM | 330,000 compounds, 0.44% hits;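 active = plate passing quality check with inhibition over a set limit, or well fluorescence over plate mean plus 4 SD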;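 note: Nile Red retained in pooled yeast measured as flow cytometry median fluorescence; higher means more Nile Red kept so more efflux inhibition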
# H9c2 TAG inh: reduces triacylglycerol accumulation in H9c2 cells; AID 651582; 230,000 compounds, 0.66% hits; inhibition, % at 12.5 µM; Nile Red lipid (TAG) fluorescence; cells loaded with 200 µM oleic acid;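 active = pattern-corrected inhibition of lipid staining of at least 50% with the nuclear-stain viability signal not falling by more than 50%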
# TAG conf: triacylglycerol accumulation inhibition, confirmation; 990 compounds, 71% hits; H9c2 lipid accumulation, Nile Red fluorescence; cells loaded with 200 µM oleic acid; inhibition, % at 12.5 µM; shares compounds with H9c2 TAG inh; AID 651629;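 active = mean inhibition across replicates of 40% or more; inactive = mean inhibition below 40%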
# Hits are given with their value; n = inactive; u = inconclusive; x = no result shown.
SMILES,MC4R ag barr,Calb FLC,MC4R antagonist,GalR3 antagonist,Efflux pump inh,H9c2 TAG inh,TAG conf
CCOC(=O)CNC(=O)CNC(=O)c1ccc(OC(C)C)cc1,n,n,n,n,n,n,x
COc1cccc(-c2cc(C(=O)Nc3cccnc3Cl)no2)c1,n,n,n,n,n,x,x
Cc1ccc(CN(C(=O)c2csnn2)C(C(=O)NC2CCCC2)c2ccc(C)o2)cc1 (stereo not given),n,u,n,n,n,51.2,42.5
COc1ccc2nc(NC(=O)c3cccc(OCc4c(C)noc4C)c3)sc2c1,n,n,n,n,n,57.9,47.6
C[C@H]1CN([C@@H](C)CO)C(=O)Cc2cc(NC(=O)CCC(F)(F)F)ccc2O[C@H]1CN(C)S(=O)(=O)c1ccc(Cl)cc1,n,x,n,n,n,64,69
CCCNC(=O)c1cc(C2CCCCN2C(=O)c2cccs2)on1 (stereo not given),n,x,n,n,x,n,x
Cc1cc(NC(=O)c2ccccc2F)n(-c2nc3ccccc3[nH]2)n1,n,n,n,n,n,64,57
CCCCNC(=O)Nc1ccc(C2SCCS2)cc1,n,n,n,n,n,57.3,n
COc1ccc(NC(=O)CSc2nc3ccc(Nc4nc(N5CCOCC5)nc(N5CCOCC5)n4)cc3s2)cc1,n,n,n,n,n,x,x
CCc1nc2ccc(C(=O)Nc3cccc(OCC(=O)N(C)C)c3)cn2c1N(C)C(=O)c1cccc(OC)c1,n,x,n,n,x,n,x
CC1C(=O)C(C)C(c2ccc([N+](=O)[O-])cc2)NC1c1ccc([N+](=O)[O-])cc1 (stereo not given),n,n,n,n,n,n,x
CCOC(=O)CN(C(=O)CSc1nnc2c(n1)[nH]c1ccccc12)c1ccccc1,n,n,n,n,n,51,n
Cc1n[nH]c2ccc([N+](=O)[O-])cc2c1=O,n,x,n,n,x,n,x
CCOc1cc(OCC)cc(C(=O)N2CCC[C@@H]2C(=O)N2CCC[C@H]2C(=O)NCc2ccccc2)c1,x,x,x,n,x,x,x
CSc1sc(-c2ccnc(=S)[nH]2)c(-c2ccccc2)c1C#N,n,n,n,n,n,75.5,n
CCCCC(CC)C(=O)Nc1cc(C(=O)NCc2ccc(C)cc2)ccc1N1CCC2(CC1)CC(c1ccccc1)=NO2 (stereo not given),n,n,n,n,n,56,55
CCC(=O)N1CCN(c2cc(N3CCN(C)CC3)c(F)cc2[N+](=O)[O-])CC1,n,n,n,n,n,x,x
COc1ccc(CCNS(=O)(=O)c2ccc(N3CCCC3=O)cc2)cc1,n,n,n,n,n,n,x
O=C(N/N=C/c1ccncc1)c1cccc([N+](=O)[O-])c1,x,n,x,n,n,x,x
CN(Cc1ccccc1)C(=O)c1ccc(Nc2nc(C(N)Cc3ccccc3)cs2)nc1 (stereo not given),n,x,n,n,x,52,49
O=C(C(=O)N1CCC(CNS(=O)(=O)c2ccc(OC(F)(F)F)cc2)CC1)c1cc2ccccc2o1,x,x,x,n,x,x,x
NC(=O)c1ncn([C@@H]2O[C@H](C(=O)N[C@H](Cc3c[nH]c4ccccc34)C(=O)N3CCN(C(=O)N4CCOCC4)CC3)[C@@H](O)[C@H]2O)n1,x,x,x,n,x,x,x
CSC1=C(C#N)C(c2ccccc2C)C(C#N)=C(N)N1 (stereo not given),n,n,n,n,n,55,n
Cn1cc(Br)c(C(=O)NNC(=O)Cc2ccc(Cl)cc2)n1,n,n,n,n,n,x,x
Cc1ccccc1-n1nc2c(c1NC(=O)C1CC1)CS(=O)(=O)C2,n,x,n,n,x,n,x
CC(C)C[C@@H]1CC2=C(C(=O)OC(C)(C)O2)[C@H](CCc2ccccc2)O1,x,x,x,n,x,x,x
Cc1ccc2c(c1)N(C(=O)CCC(=O)NCCCN1CCC(Cc3ccccc3)CC1)CCO2,n,n,n,x,n,61,60
COCCNc1nc(-c2ccc(OC)cc2C)c2sc(-c3ccccc3)cc2n1,n,x,n,n,x,60,n
COc1cc(-c2cnc3c(NC=O)cc(-c4cccc(NC(C)=O)c4)cn23)cc(OC)c1OC,n,x,n,n,x,73,96
Cc1ccc(-c2nc(NC(=O)c3cc(C(C)(C)C)nn3C)sc2C)cc1Cl,n,n,n,n,n,67.9,85.5
